Experimental data reported in ChEMBL document CHEMBL1123181 (J Med Chem, 1986).
Blank lines part the entries; values can stand above or below the compound they belong to.

Key:
Rattus norvegicus [1] = experiment: Time taken by the compound to change arterial pressure outside the control area at a dose of 100 mg/kg, po; 2-12.5; assay type: functional, Artery
How it was run: (§1)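 Spontaneously hypertensive rats kept on a sodium-deficient diet, single oral dose, arterial pressure and heart rate monitored. Duration is the time pressure lies outside a control area, defined as the means (±2 standard deviations) of arterial pressure and heart rate readings from 45 control rats. Range given across animals.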

[2] = target: T1, Angiotensin-converting enzyme (Oryctolagus cuniculus, UniProt P12822); experiment: In vitro inhibition of Angiotensin I converting enzyme activity in rabbit lung; assay type: tissue-based; conditions: read-out: I50
T1 sequence (P12822 whole entry): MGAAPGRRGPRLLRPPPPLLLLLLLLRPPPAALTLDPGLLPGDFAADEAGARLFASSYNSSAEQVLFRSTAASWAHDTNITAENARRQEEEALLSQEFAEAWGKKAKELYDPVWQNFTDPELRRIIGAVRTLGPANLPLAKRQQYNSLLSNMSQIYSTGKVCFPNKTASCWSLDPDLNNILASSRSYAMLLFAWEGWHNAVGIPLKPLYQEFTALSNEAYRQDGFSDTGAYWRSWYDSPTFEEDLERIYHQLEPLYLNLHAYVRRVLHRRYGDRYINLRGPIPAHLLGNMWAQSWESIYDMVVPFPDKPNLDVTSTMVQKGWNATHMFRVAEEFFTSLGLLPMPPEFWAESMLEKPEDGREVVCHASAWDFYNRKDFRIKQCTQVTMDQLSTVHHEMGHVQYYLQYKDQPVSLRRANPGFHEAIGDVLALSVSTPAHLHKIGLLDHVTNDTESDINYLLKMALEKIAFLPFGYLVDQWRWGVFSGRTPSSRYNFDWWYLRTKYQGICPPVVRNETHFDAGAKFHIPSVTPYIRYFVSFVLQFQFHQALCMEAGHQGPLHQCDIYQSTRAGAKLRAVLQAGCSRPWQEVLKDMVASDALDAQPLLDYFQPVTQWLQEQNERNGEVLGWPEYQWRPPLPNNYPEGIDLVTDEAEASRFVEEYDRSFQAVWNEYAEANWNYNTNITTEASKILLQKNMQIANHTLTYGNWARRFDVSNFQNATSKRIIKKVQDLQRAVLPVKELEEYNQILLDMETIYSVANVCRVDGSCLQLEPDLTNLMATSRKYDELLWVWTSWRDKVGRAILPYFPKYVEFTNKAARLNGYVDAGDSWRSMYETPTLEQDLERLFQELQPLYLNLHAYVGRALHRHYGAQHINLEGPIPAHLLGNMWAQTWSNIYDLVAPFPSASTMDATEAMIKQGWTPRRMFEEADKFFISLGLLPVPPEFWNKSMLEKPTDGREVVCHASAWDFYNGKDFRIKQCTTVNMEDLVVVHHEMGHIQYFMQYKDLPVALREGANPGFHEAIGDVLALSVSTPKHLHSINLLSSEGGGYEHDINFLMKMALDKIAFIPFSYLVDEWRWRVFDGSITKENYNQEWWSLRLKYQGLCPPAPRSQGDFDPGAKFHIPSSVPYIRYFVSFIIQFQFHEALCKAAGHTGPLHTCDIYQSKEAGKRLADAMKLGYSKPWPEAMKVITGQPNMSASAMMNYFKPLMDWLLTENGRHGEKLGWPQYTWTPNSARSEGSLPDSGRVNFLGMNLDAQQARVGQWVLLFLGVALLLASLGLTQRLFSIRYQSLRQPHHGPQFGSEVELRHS

[3] = target: T1, Angiotensin-converting enzyme; experiment: In vitro inhibition of Angiotensin I converting enzyme activity at pH 8.5 in rabbit lung; assay type: tissue-based; conditions: read-out: I50
Rattus norvegicus [4] = experiment: The time to 50% recovery of the angiotensin I response was measured after po administration at 0.15 mg/kg; 10-50
Rattus norvegicus [5] = experiment: Maximum percent change in mean arterial pressure by the compound over control after po administration at 100 mg/kg dosage; -(15-27); assay type: functional, Artery
How it was run: (§2)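 Spontaneously hypertensive rats kept on a sodium-deficient diet received the agent orally. Value = maximum % change in mean arterial pressure over control. Duration = time outside a control area, defined as the means ±2 SD of arterial pressure and heart rate readings from 45 control rats.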

[6] = target: Angiotensin-converting enzyme (Rattus norvegicus) (UniProt P47820); experiment: Percentage inactivation of the angiotensin I induced vasopressor response in normotensive conscious rats after po administration at dose 0.15 mg/kg; 65-69
Chain of Angiotensin-converting enzyme (Rattus norvegicus) (P47820 whole entry, looked up): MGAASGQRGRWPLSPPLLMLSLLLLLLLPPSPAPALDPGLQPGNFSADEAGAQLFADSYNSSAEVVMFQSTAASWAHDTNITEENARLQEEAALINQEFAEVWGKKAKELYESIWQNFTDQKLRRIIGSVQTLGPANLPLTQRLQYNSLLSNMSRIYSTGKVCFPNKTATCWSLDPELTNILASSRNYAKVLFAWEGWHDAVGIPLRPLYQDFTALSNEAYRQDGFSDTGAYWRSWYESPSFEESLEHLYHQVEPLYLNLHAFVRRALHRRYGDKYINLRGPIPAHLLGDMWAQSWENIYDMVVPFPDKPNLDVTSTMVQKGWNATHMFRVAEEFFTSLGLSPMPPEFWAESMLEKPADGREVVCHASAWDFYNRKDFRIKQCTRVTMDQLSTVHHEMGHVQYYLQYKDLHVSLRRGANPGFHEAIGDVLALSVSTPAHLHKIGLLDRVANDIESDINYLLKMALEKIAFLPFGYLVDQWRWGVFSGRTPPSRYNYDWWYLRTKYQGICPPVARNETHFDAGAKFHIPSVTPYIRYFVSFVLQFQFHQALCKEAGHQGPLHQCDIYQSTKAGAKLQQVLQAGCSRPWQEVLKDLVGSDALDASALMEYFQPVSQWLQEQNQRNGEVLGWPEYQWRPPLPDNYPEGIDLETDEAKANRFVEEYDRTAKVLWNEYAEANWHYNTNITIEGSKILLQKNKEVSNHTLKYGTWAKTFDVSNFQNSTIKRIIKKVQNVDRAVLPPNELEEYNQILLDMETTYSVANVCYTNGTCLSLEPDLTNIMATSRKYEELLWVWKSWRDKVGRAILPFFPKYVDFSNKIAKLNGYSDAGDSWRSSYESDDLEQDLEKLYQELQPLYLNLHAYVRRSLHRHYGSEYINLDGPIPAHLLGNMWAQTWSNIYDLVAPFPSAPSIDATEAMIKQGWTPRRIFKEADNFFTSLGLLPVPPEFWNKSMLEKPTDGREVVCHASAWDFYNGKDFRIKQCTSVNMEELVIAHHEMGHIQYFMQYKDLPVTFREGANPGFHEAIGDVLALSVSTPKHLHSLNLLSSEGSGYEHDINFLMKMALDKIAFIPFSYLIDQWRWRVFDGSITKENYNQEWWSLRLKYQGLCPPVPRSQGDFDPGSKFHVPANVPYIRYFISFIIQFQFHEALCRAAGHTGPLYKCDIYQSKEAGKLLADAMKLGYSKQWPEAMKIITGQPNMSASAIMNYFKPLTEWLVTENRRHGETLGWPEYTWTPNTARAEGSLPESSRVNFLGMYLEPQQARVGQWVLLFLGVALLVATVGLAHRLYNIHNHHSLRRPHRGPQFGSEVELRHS

[7] = target: Angiotensin-converting enzyme (Rattus norvegicus) (UniProt P47820); experiment: The time to 50% recovery of the angiotensin I response was measured after po administration at 0.15 mg/kg; 10-20
Rattus norvegicus [8] = experiment: Maximum percent change in mean arterial pressure by the compound over control after ip administration at 100 mg/kg dosage; 9-14; conditions: route intraperitoneal
[9] = target: Angiotensin-converting enzyme (Rattus norvegicus) (UniProt P47820); experiment: Percentage inactivation of the angiotensin I induced vasopressor response in normotensive conscious rats after po administration at dose 0.15 mg/kg
[10] = target: Angiotensin-converting enzyme (Rattus norvegicus) (UniProt P47820); experiment: The time to 50% recovery of the angiotensin I response was measured after po administration at 1.5 mg/kg; 70-90
Rattus norvegicus [11] = experiment: Time taken by the compound to change arterial pressure outside the control area at a dose of 50 mg/kg, po; 3-19.5; assay type: functional, Artery; how it was run: as §1
Rattus norvegicus [12] = experiment: Maximum percent change in mean arterial pressure by the compound over control after po administration at 50 mg/kg dosage; -(31-34); assay type: functional, Artery; how it was run: as §2
[13] = target: Angiotensin-converting enzyme (Rattus norvegicus) (UniProt P47820); experiment: Percentage inactivation of the angiotensin I induced vasopressor response in normotensive conscious rats after po administration at dose 1.5 mg/kg; 71-81
[14] = target: Angiotensin-converting enzyme (Rattus norvegicus) (UniProt P47820); experiment: The time to 50% recovery of the angiotensin I response was measured after po administration at 0.15 mg/kg; 10-40
Rattus norvegicus [15] = experiment: Time taken by the compound to change arterial pressure outside the control area at a dose of 100 mg/kg, po; assay type: functional, Artery; how it was run: as §1
[16] = target: Angiotensin-converting enzyme (Rattus norvegicus) (UniProt P47820); experiment: Percentage inactivation of the angiotensin I induced vasopressor response in normotensive conscious rats after po administration at dose 0.15 mg/kg; 55-76
Rattus norvegicus [17] = experiment: Maximum percent change in mean arterial pressure by the compound over control after po administration at 100 mg/kg dosage; assay type: functional, Artery; how it was run: as §2
[18] = target: Angiotensin-converting enzyme (Rattus norvegicus) (UniProt P47820); experiment: Percentage inactivation of the angiotensin I induced vasopressor response in normotensive conscious rats after po administration at dose 0.60 mg/kg; 50-55
Rattus norvegicus [19] = experiment: Time taken by the compound to change arterial pressure outside the control area at a dose of 100 mg/kg, po; 5.5-15; assay type: functional, Artery; how it was run: as §1
Rattus norvegicus [20] = experiment: Maximum percent change in mean arterial pressure by the compound over control after po administration at 100 mg/kg dosage; -(17-29); assay type: functional, Artery; how it was run: as §2
[21] = target: Angiotensin-converting enzyme (Rattus norvegicus) (UniProt P47820); experiment: The time to 50% recovery of the angiotensin I response was measured after po administration at 0.6 mg/kg; 40-50
Rattus norvegicus [22] = experiment: Time taken by the compound to change arterial pressure outside the control area at a dose of 100 mg/kg, po; 15->24; assay type: functional, Artery; how it was run: as §1
[23] = target: Angiotensin-converting enzyme (Rattus norvegicus) (UniProt P47820); experiment: The time to 50% recovery of the angiotensin I response was measured after po administration at 0.3 mg/kg; 10-30
[24] = target: Angiotensin-converting enzyme (Rattus norvegicus) (UniProt P47820); experiment: Percentage inactivation of the angiotensin I induced vasopressor response in normotensive conscious rats after po administration at dose 0.3 mg/kg; 45-50
Rattus norvegicus [25] = experiment: Maximum percent change in mean arterial pressure by the compound over control after po administration at 100 mg/kg dosage; -(-27-45); assay type: functional, Artery; how it was run: as §2
[26] = target: T1, Angiotensin-converting enzyme; experiment: Compound was tested in vitro for inhibition of activity of rabbit lung Angiotensin I converting enzyme at pH 8.5; 0.14-10; conditions: read-out: I50
[27] = target: Angiotensin-converting enzyme (Rattus norvegicus) (UniProt P47820); experiment: Percentage inactivation of the angiotensin I induced vasopressor response in normotensive conscious rats after po administration at dose 0.80 mg/kg; 50-55
Rattus norvegicus [28] = experiment: Maximum percent change in mean arterial pressure by the compound over control after po administration at 100 mg/kg dosage; -(-32-40); assay type: functional, Artery; how it was run: as §2
[29] = target: Angiotensin-converting enzyme (Rattus norvegicus) (UniProt P47820); experiment: The time to 50% recovery of the angiotensin I response was measured after po administration at 0.8 mg/kg; 35-50

- IC50 [2]: 13 nM
- IC50 [3]: 18 nM
- Duration (Rattus norvegicus [4]): 10 min
- inhibition [6]: 65%
Compound: CC1CSC(=O)CN(C2CCCC2)C1=O (configuration not stated)
- Duration (Rattus norvegicus [1]): 2 h
- MAP (Rattus norvegicus [5]): -15%

- IC50 [2]: 4500 nM
- Duration [7]: 10 min
- IC50 [3]: 4800 nM
- inhibition [9]: 5%
Compound: O=C1CN(C2CCCC2)C(=O)c2ccccc2S1
- MAP (Rattus norvegicus [8]): 9%

- Duration [10]: 70 min
- IC50 [2]: 85 nM
- IC50 [3]: 26 nM
- inhibition [13]: 71%
Compound: Cc1ccc(N2CC(=O)SC(C)C2=O)cc1 (configuration not stated)
- Duration (Rattus norvegicus [11]): 3 h
- MAP (Rattus norvegicus [12]): -31%

- IC50 [2]: 21 nM
- IC50 [3]: 5 nM
- Duration [14]: 10 min
- inhibition [16]: 55%
Compound: Cc1ccc(N2CC(=O)SCC(C)C2=O)cc1 (configuration not stated)
- Duration (Rattus norvegicus [15]): > 1440 min
- MAP (Rattus norvegicus [17]): -37%

- IC50 [2]: 210 nM
- inhibition [18]: 50%
- IC50 [3]: 280 nM
- Duration [21]: 40 min
Compound: O=C1CN(C2CCCC2)C(=O)c2cccc(Cl)c2S1
- Duration (Rattus norvegicus [19]): 5.5 h
- MAP (Rattus norvegicus [20]): -17%

- IC50 [2]: 12 nM
- Duration [23]: 10 min
- inhibition [24]: 45%
Compound: C[C@@H]1CSC(=O)[C@@H]2Cc3ccccc3CN2C1=O
- Duration (Rattus norvegicus [22]): 900 min
- MAP (Rattus norvegicus [25]): -27%

- IC50 [2]: 380 nM
- IC50 [26]: 140 nM
Compound: CC1SC(=O)C2CSCN2C1=O (configuration not stated)

- inhibition [27]: 50%
- IC50 [2]: 400 nM
- IC50 [3]: 380 nM
- Duration [29]: 35 min
Compound: COc1cccc2c1SC(=O)CN(C1CCCC1)C2=O
- MAP (Rattus norvegicus [28]): -32%
- Duration (Rattus norvegicus [15]): >1440 min
